# Screens (PubChem BioAssay)
# The list is not random: actives were taken first. Their share in the collection is about 2.6%.
# V1R ag counter – V1a receptor agonism, counter-screen for OXTR agonists; 0.25% of 320,000 active; CHO-V1R cells, Fluo-8 calcium fluorescence, agonist mode; 0% DMSO, 100% 3 nM vasopressin; activation, % at 3 µM;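 active = activation above the mean activation of all tested compounds plus 3 SD, per screening run, cut at about 20% in these data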;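 also: signal is peak over basal fluorescence ratio across a 100 second FLIPR read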
# OXTR ag – human OXTR agonism; CHO-OTR cells, Fluo-8 calcium fluorescence; normalized: DMSO 0%, oxytocin 100%; activation, % at 3 µM; 0.32% of 320,000 active;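 active = activation above the mean of all tested compounds plus 3 SD, cutoff set per screening run, cut at about 20% in these data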;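 also: peak over basal fluorescence ratio from a 100 s FLIPR kinetic read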
# Target sequence (P30559 whole entry, looked up): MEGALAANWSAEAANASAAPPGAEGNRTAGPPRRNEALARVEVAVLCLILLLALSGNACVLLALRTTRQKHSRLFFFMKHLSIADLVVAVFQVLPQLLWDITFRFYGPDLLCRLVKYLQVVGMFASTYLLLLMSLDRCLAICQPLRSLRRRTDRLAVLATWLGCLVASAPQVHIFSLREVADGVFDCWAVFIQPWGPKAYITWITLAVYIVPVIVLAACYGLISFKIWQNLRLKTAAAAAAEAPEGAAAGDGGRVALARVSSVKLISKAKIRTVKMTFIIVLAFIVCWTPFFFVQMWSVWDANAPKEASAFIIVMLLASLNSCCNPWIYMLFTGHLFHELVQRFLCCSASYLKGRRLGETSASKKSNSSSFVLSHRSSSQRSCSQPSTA
# OXTR potentiate – potentiates the human oxytocin receptor response; P30559; AID 2445; activation, % at 3 µM; CHO-OTR cells, Fluo-8 calcium fluorescence, potentiator mode; 0% = oxytocin EC15, 100% = EC100; 0.061% of 320,000 active;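 active = activation above that plate's cutoff, the mean activation of tested compounds plus 3 SD, cut at about 6.6% in these data, passing the limit was not always enough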;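 also: 100% uses oxytocin at 75 nM as the full agonist control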
#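 Material: human OTR in CHO cells. Compound: 3.0 µM, one dose. Timing: compound 6 min at room temperature before oxytocin, 100 s read. Evaluation: % activation of max/min ratio relative to oxytocin controls. Replication: single well per compound, singlicate. Signal: Fluo-8 calcium dye fluorescence.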
# OX1R antag-1 – blocks the human orexin 1 receptor. 0.43% of 330,000 active. CHO/OX1R cells, Fluo-8 calcium fluorescence, orexin A. O43613. inhibition, % at 5 µM;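 active = inhibition above its plate's threshold, mean inhibition of all tested compounds on the plate plus 3 SD, cut at about 37% in these data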;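 also: 0% = orexin A challenge wells and 100% = SB-334867-A antagonist wells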
# OX1R antag-2 – blocks the human orexin 1 receptor; AID 485270; inhibition, % at 6.6 µM; OX1R-expressing cells, FRET antagonist read-out; O43613; 1.8% of 330,000 active; in the data active = inhibition mostly above about 38%, no sharp cut-off; inactive = mostly below about 40%;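 also: 0% = agonist challenge alone and 100% = reference antagonist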
# CHO parental Ca – counter-screen for OX1R antagonists: effect in parental CHO cells; parental CHO-K1, ATP-induced calcium, Fluo-8 fluorescence; inhibition, % at 5.6 µM; 0.63% of 330,000 active; AID 463079;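 active = inhibition above that plate's mean sample inhibition plus 3 SD, cut at about 26% in these data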;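 also: 0% = ATP-challenged DMSO wells and 100% = DMSO wells without ATP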
#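 Test system: untransfected parental CHO cell line; also added: ATP stimulus; dosing: 5.6 µM, single dose; signal: calcium-sensitive Fluo-8 fluorescence; measure: percent inhibition of ATP-evoked calcium rise, normalized to controls; benchmarks: low control ATP plus DMSO, high control DMSO only; replication: one well per compound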
# OXTR ag confirm – confirmation of human oxytocin receptor agonists; shares compounds with OXTR ag; CHO-OTR cells, Fluo-8 calcium fluorescence, agonist; activation, % at 3 µM; 20% of 390 active; AID 434963;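 active = mean activation above about 20% derived from the earlier single-dose screen, limit read from the data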;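 also: peak over minimum fluorescence ratio per well during a 100 second FLIPR read; 0% = DMSO alone and 100% = oxytocin high control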
# V1aR counter 3x – V1R agonism in triplicate, counter-screen for OXTR agonists. activation, % at 3 µM. CHO-V1R cells, Fluo-8 calcium fluorescence, agonist. shares compounds with OXTR ag. 10% of 390 active;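 active = mean activation over triplicate exceeds the hit threshold set in the earlier primary screen, cut at about 20% in these data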;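 also: peak over basal fluorescence ratio within a 100 second read; 0% = DMSO alone and 100% = 3 nM vasopressin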
# The depositor's hits bear a star; · = not tested or not shown.
SMILES,V1R ag counter,OXTR ag,OXTR potentiate,OX1R antag-1,OX1R antag-2,CHO parental Ca,others
COc1ccccc1C(=O)NCC(=O)OCC(=O)N(CC(C)C)c1c(N)n(Cc2ccccc2)c(=O)[nH]c1=O,0,2,2,-16,8,-16,
O=C(CSc1nc2ccccc2[nH]1)NC1CCCc2ccccc21 (stereo not given),2,0,-9,-2,52,-22,
COc1ccc(C(=O)/C=C/c2ccc(N(C)C)cc2)c(OC)c1,154*,135*,-23,112*,83*,59*,
COc1ccc(C(=O)Nc2ccc(N3CCN(C(C)=O)CC3)cc2)cc1[N+](=O)[O-],-1,25*,-12,-7,15,-2,OXTR ag confirm=1;V1aR counter 3x=0
CC(=O)Nc1cc(C(C)(C)C)c(O)c(C(C)(C)C)c1,-1,-2,-3,-6,3,-5,
Cc1[nH]c2ccccc2c1C(=O)CN1C(=O)NC(C)(c2ccc(Cl)cc2Cl)C1=O (stereo not given),20,32*,-14,34,13,23,OXTR ag confirm=28*;V1aR counter 3x=18
COc1ccc(Cl)cc1NC(=O)NCC1CCN(Cc2cc(C)ccc2C)CC1,18,21*,-19,-15,0,0,OXTR ag confirm=6;V1aR counter 3x=4
COC(CN(C)C(=O)c1cn(C)c2ccc(S(=O)(=O)N(C)C3CCCCC3)cc2c1=O)OC,0,1,-4,-4,1,-6,
O=C(c1cc(-c2ccc(F)cc2)nc2ccccc12)N1CCN(C2CCS(=O)(=O)C2)CC1 (stereo not given),-1,1,-4,-30,4,-13,
CCn1cnnc1SCC(=O)Nc1ccccc1C(=O)NC1CC1,2,2,-2,-2,19,-5,
O=C(O)c1ccc2c(c1Nc1ccccc1)C(=O)c1ccccc1C2=O,0,-1,-13,-21,12,-4,
CCCCc1cc(=O)oc2cc(C)cc(OCC(=O)N3C[C@H]4C[C@@H](C3)c3cccc(=O)n3C4)c12,1,0,1,-24,12,-10,
CCOC(=O)N1CCN(CC(=O)Nc2ccc(F)cc2F)CC1,0,0,-2,0,15,28*,
CC(C)N(CCNCC(O)COc1ccc(C(C)(C)c2ccccc2)cc1)C(C)C (stereo not given),16,23*,-24,4,0,-9,OXTR ag confirm=10;V1aR counter 3x=4
C/C(=N\NC(=O)c1cccnc1)c1cccc([N+](=O)[O-])c1,0,1,-8,-23,29,-19,
Cc1c(NC(=O)CSc2ncnc3c2cnn3-c2ccccc2)c(=O)n(-c2ccccc2)n1C,0,-1,-3,-12,16,-4,
C[C@]12C(=O)N(c3ccc(Br)cc3)C(=O)N1[C@H]1c3ccccc3OC[C@@H]1[C@H]2c1ccccc1,3,3,8,0,2,-5,
Cc1ccc(-c2nn(-c3ccccc3)cc2C2CC(c3cccs3)=NN2C(=O)CCCC(=O)O)cc1 (stereo not given),19,23*,-12,19,16,12,OXTR ag confirm=7;V1aR counter 3x=2
CN(Cc1ccccc1)C(=O)c1ccc(S(=O)(=O)N(C)c2ccccc2)cc1,3,1,-7,-1,12,-3,
CCc1ccc(Nc2cc(=O)n(C3CCCCC3)c(=O)[nH]2)cc1,17,25*,-16,8,-2,-8,OXTR ag confirm=33*;V1aR counter 3x=30*
O=c1cc(-c2ccccc2Cl)oc2c(NS(=O)(=O)c3cc(Cl)cc(Cl)c3O)ccc(O)c12,15,28*,-18,43,70*,75*,OXTR ag confirm=17;V1aR counter 3x=17
Cc1ccsc1/C=N/NC(=O)c1nnn(-c2nonc2N)c1C(C)C,5,22*,-14,-24,-4,-12,OXTR ag confirm=0;V1aR counter 3x=1
COC(=O)C(NC(=O)c1ccccc1C)(Nc1ncc(S(=O)(=O)c2ccc([N+](=O)[O-])cc2)s1)C(F)(F)F (stereo not given),20,26*,-23,9,20,-6,OXTR ag confirm=16;V1aR counter 3x=9
CCCCN(C)C(=O)c1nc2ccccn2c1CN1CCC[C@H]1CO,1,1,-4,-7,7,-9,
CSc1ccc2c(c1)N(CCC1CCCCN1C)c1ccccc1S2 (stereo not given),9,24*,-10,12,11,28,OXTR ag confirm=16;V1aR counter 3x=5
SMILES,V1R ag counter,OXTR ag,OXTR potentiate,OX1R antag-1,OX1R antag-2,CHO parental Ca,others
Cc1ccccc1C(=O)N1CCC(C(=O)Nc2nc3ccc(F)cc3s2)CC1,8,8,-9,-18,11,12,
CCC1(c2ccc(F)cc2)NC(=O)N(CC(=O)Nc2ccccc2C)C1=O (stereo not given),9,18,-10,-19,5,-16,
CN(C)CCCOc1ccc(C(C)(C)c2ccccc2)cc1,10,20*,-13,-14,12,0,OXTR ag confirm=7;V1aR counter 3x=1
CCCCCCCCCCOC(=O)Cn1c(COc2ccccc2C)[n+](C)c2ccccc21,1,22*,-3,53*,0,43*,OXTR ag confirm=15;V1aR counter 3x=16
COC(=O)C1=C(C)N(Cc2ccccc2)C(=NCCc2c[nH]c3ccccc23)N[C@H]1c1cccc(F)c1,11,22*,-9,45,8,31,OXTR ag confirm=7;V1aR counter 3x=4
COc1ccc(OCC(=O)NNC(=O)c2ccc3c(=O)n4c(nc3c2)CCC4)cc1,0,-1,-6,-5,12,-11,
CCOC(=O)N1CCN(C(=O)COC(=O)C2CCN(S(=O)(=O)c3c(Cl)cccc3Cl)CC2)CC1,4,6,-11,-16,13,-8,
Nc1nc2ccccc2n1CCOc1ccc(Br)cc1,7,21*,-15,-4,4,-6,OXTR ag confirm=1;V1aR counter 3x=0
Cc1ccc(Cl)cc1N1CCN(C(=O)C2CCN(S(=O)(=O)c3c(C)nn(C)c3C)CC2)CC1,16,21*,-12,25,12,35*,OXTR ag confirm=12;V1aR counter 3x=11
COc1ccc(OC)c(CCNC(=O)c2ccc3c(c2)N(Cc2ccccc2)CCS3)c1,2,-1,-6,-25,23,-32,
COC(=O)C1(c2ccccc2)NC(c2ccc(O)cc2)C2C(=O)N(c3ccc4c(c3)OCO4)C(=O)C21 (stereo not given),1,2,-1,-20,11,-3,
Cc1ccc2c(c1)CC(C)N2S(=O)(=O)c1nnc(NC(=O)CC(C)C)s1 (stereo not given),3,0,-12,-16,10,-10,
CCn1nnc(NC(=O)c2ccc([N+](=O)[O-])o2)n1,0,0,-7,-3,69*,-4,
CCOC(=O)c1ccc(NC(=S)N2CCSC2c2ccc(OC)cc2)cc1 (stereo not given),18,32*,-21,-17,7,-5,OXTR ag confirm=37*;V1aR counter 3x=31*
CC1(c2ccc(OC(F)F)cc2)NC(=O)N(CC(=O)Nc2ccc(F)cc2)C1=O (stereo not given),15,27*,-15,23,10,15,OXTR ag confirm=19;V1aR counter 3x=14
O=C(Nc1ccccc1)c1nc[nH]c1C(=O)NCc1ccccc1,0,0,2,-15,10,3,
Cc1c(O)c2c3c(cccc3c1O)C(=O)N(c1ccccc1)C2=O,13,24*,-12,19,51,16,OXTR ag confirm=29*;V1aR counter 3x=35*
CC(C)c1ccc2c(c1)C(N1CCN(C)CC1)Cc1cccnc1S2 (stereo not given),-1,4,-6,5,16,-16,
COc1ccc(C(=O)Nc2cccc(C(=O)N/N=C/c3ccc(OC)cc3OC)c2)cc1,7,2,-9,-27,25,-14,
CC(C)CN(C(=O)CCNC(=O)c1ccc(Cl)cc1)C1CCS(=O)(=O)C1 (stereo not given),0,0,-1,-20,6,-11,
